Square brackets hold non-standard residues; d marks the D form. Peptide text beside a SMILES is read from it. * marks the point of attachment. Benzoyl(4-tBu) = CC(C)(C)c1ccc(C(=O)*)cc1; Lys(Et2) = CCN(CC)CCCC[C@H](N)C(=O)O
What was measured:
CBX2 = target: T1, CBX2 (Homo sapiens, UniProt Q14781); test: TR-FRET competition assay, CBX2 chromodomain with UNC4195 tracer; type: binding
T1 sequence (Q14781 9-66): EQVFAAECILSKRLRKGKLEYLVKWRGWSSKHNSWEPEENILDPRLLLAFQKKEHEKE
Method in brief: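 His-tagged protein, biotinylated tracer and TR-FRET reagent (Eu-streptavidin, anti-6X-His ULight antibody) premixed in 20 mM Tris pH 7.5, 150 mM NaCl, 0.05% Tween 20, 2 mM DTT. Added to plates pre-stamped from 10 mM DMSO stocks (100X). Shaken 1 min, spun 1000 x g 2 min, 1 h dark. DMSO and competitor full-column controls per plate. Follow-up used 10-point threefold dilutions and a four-parameter fit for IC50.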

CBX7 = target: T2, CBX7 (Homo sapiens, UniProt O95931); test: TR-FRET competition assay, CBX7 chromodomain with UNC4195 tracer; type: binding
T2 sequence (O95931 8-62): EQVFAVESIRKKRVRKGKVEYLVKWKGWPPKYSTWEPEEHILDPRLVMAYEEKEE

MPP8 [1] = target: T3, MPP8 (Homo sapiens, UniProt Q99549); test: TR-FRET competition assay, MPP8 chromodomain with H3K9me3 tracer; type: binding
T3 sequence (Q99549 55-116): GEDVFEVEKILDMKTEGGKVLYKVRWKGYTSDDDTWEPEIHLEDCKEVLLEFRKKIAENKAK
Method in brief: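 His-tagged protein plus biotinylated tracer peptide with Eu-streptavidin and anti-6X-His ULight antibody, in 20 mM Tris pH 7.5, 150 mM NaCl, 0.05% Tween 20, 2 mM DTT; 10 µL total. Test compound: 16-point threefold dilution in buffer, in triplicate. Mixed, centrifuged, equilibrated 1 h in the dark, then read. Percent inhibition relative to DMSO (0%) and 100 µM competitor (100%); four-parameter fit gives IC50.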

CBX5 = CBX5 (Homo sapiens, UniProt P45973); conditions: affinity of CBX5 for H3K9me3; cited from earlier work
MPP8 [2] = target: T3, MPP8; conditions: MPP8 binding the tracer peptide H3K9me3; cited from earlier work

Chain of CBX5 (P45973 18-75): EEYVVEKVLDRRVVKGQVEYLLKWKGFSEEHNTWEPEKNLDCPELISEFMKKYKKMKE

IC50 (CBX2) | inhibition (CBX2; single-dose 25 µM, pilot screen in duplicate, 100% = 100 µM UNC3866) | IC50 (CBX7) | IC50 (MPP8 [1]) | Molecule | Kd (CBX5) | affinity (MPP8 [2])
1500 nM | 100% | 60 nM | 1000 nM | CCN(CC)CCCC[C@H](NC(=O)[C@H](CC(C)C)NC(=O)[C@H](C)NC(=O)[C@H](Cc1ccccc1)NC(=O)c1ccc(C(C)(C)C)cc1)C(=O)N[C@@H](CO)C(=O)OC [UNC3866] ({Benzoyl(4-tBu)}-FAL[Lys(Et2)]S-OMe) |  | 
 |  |  |  | ARTKQTARK(Me3)STGGKAPRKQL-K(Biotin)-NH2 [H3K9me3] | ~30000 nM | sub-micromolar

Reference: PMC6586500 (SLAS discovery : advancing life sciences R & D, 2019)
